Data: ChEMBL document CHEMBL1138733, “Chimeric cyclodepsipeptides as mimetics for the anthelmintic PF1022A” (2004)

How the values were obtained:
[1] = test system: Bos taurus; experiment: anthelmintic activity as the eggs per gram of faeces in sheep infected with 5000 Haemonchus contortus L3 larvae at 0.1 mg/kg; format: functional, Ovis aries, Feces
Summary of the method: (§1)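 Merino or Schwarzkopf sheep (25–35 kg) infected with 5000 H. contortus L3, dosed after the pre-patency period, orally in gelatine capsules or intravenously. Faecal egg counts by Wetzel-modified McMaster method, per gram of fresh faeces, at regular intervals before and after treatment. Activity as eggs per gram and percent reduction versus pretreatment. Untreated controls sampled at matching times.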

[2] = test system: Bos taurus; experiment: anthelmintic activity as the percent reduction in faecal egg count in sheep infected with 5000 Haemonchus contortus L3 larvae at 0.1 mg/kg; format: functional, Ovis aries, Feces; summary of the method: as §1
[3] = test system: Haemonchus contortus; experiment: anthelmintic activity as the eggs per gram of faeces in sheep infected with 5000 Haemonchus contortus L3 larvae at 0.01 mg/kg
[4] = test system: Haemonchus contortus; experiment: anthelmintic activity as the percent reduction in faecal egg count in sheep infected with 5000 Haemonchus contortus L3 larvae at 0.01 mg/kg

SMILES	Activity [1]	Reduction [2]	Activity [3]	Reduction [4]
CC(C)C[C@H]1C(=O)O[C@H](Cc2ccccc2)C(=O)N(C)[C@@H](CC(C)C)C(=O)O[C@H](C)C(=O)N(C)[C@@H](CC(C)C)C(=O)O[C@H](Cc2ccccc2)C(=O)N(C)[C@@H](CC(C)C)C(=O)O[C@H](C)C(=O)N1C	0 eggs/g	100%	573 eggs/g	43%
CC(C)C[C@H]1C(=O)N[C@H]2CCC3SC[C@@H](C(=O)O[C@H](C)C(=O)N(C)[C@@H](CC(C)C)C(=O)O[C@H](Cc4ccccc4)C(=O)N(C)[C@@H](CC(C)C)C(=O)O[C@H](C)C(=O)N1C)N3C2=O (stereo partly drawn)			83 eggs/g	95%
CC(C)C[C@H]1C(=O)O[C@H](Cc2ccccc2)C(=O)N(C)[C@@H](CC(C)C)C(=O)O[C@H](C)C(=O)N(C)[C@@H](CC(C)C)C(=O)N2CCC[C@@H]2C(=O)N2CCC[C@H]2C(=O)O[C@H](C)C(=O)N1C			50 eggs/g	98%
